The subject of data set [1] is Mycobacterium tuberculosis. The data set is described as follows: Antitubercular activity against Mycobacterium tuberculosis H37Rv incubated at 37 degC for 7 days by microplate alamar blue assay. It is filed as functional. Particulars: for MIC: Mycobacterium tuberculosis, H37Rv, 168 h. The essentials:
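Mtb H37Rv was grown in 7H9 broth with glycerol, Casitone, 10% OADC and 0.05% Tween 80 to OD600 0.4. Compounds were 2-fold serially diluted from DMSO stocks in 7H9, and wells were inoculated at 2 × 10⁵ CFU/mL. After 7 days at 37 °C, Alamar Blue was added and read after a further 24 h. MIC was the lowest concentration preventing the blue-to-pink change.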
(Alamar Blue is a resazurin reagent that responds to reducing activity.)

Data set [2] concerns Mycobacterium tuberculosis. The data set is described as follows: Antitubercular activity against Mycobacterium tuberculosis H37Rv incubated at 37 degC for 14 days in presence of 40% human serum by microplate alamar blue assay. It is filed as functional. As to conditions: 336 h. The essentials: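 This is the MABA run in 7H9 broth containing 40% human serum. Compounds were 2-fold serially diluted, and wells were inoculated with H37Rv at 2 × 10⁵ CFU/mL. Incubation was at 37 °C for 14 days, then Alamar Blue was added. MIC was the lowest concentration preventing the blue-to-pink colour change.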

The subject of data set [3] is Vero. As to the kind of experiment: Cytotoxicity against african green monkey Vero cells. It is filed as cell-based, Chlorocebus sabaeus.
Data set [4] deals with Mycobacterium tuberculosis. As to the kind of experiment: Antitubercular activity against non-replicating Mycobacterium tuberculosis H37Rv incubated for 10 days by LORA method. It is filed as functional. As to conditions: 240 h. The essentials:
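H37Rv carrying pFCA-luxAB was adapted to low oxygen by gradual self-depletion in a sealed, slowly stirred flask. It was then exposed to compounds for 10 days under anaerobic conditions. Cultures recovered for 28 h in ambient oxygen before n-decanal substrate was added and luminescence read. MIC was the lowest concentration giving a 90% reduction in luminescence versus untreated controls.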

The nature of data set [5]: Permeability across apical to basolateral side in human Caco2 cells incubated for 1 hr at 37 degC by HPLC-MS/MS method. It is filed as ADME, cell-based. As to conditions: Caco-2. The essentials: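 TC7 (Caco-2 subclone) monolayer; 10 μM compound in 1% DMSO in HBSS-MES pH 6.5 on apical donor side, basolateral receiver pH 7.4; shaken 1 h at 37 °C; receiver sampled, HPLC-MS/MS; duplicate means.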

A short description of data set [6]: Solubility in simulated intestinal fluid at pH 7.6 by HPLC method. It is filed as physicochemical. The essentials:
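Simulated intestinal fluid medium; each analogue 200 μM final in 2% DMSO, shaken 24 h at room temperature, then HPLC with photodiode array read at 230 nm; duplicate, means given.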

The nature of data set [7]: Efflux ratio in human Caco2 cells incubated for 1 hr at 37 degC by HPLC-MS/MS method. It is filed as ADME, cell-based. As to conditions: Caco-2. (Passage across Caco-2 layers is used to estimate intestinal permeability.)
Data set [8] can be described thus: Solubility in simulated gastric fluid at pH 1.5 by HPLC method. It is filed as physicochemical. The essentials:
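Compound at 200 μM final in 2% DMSO in simulated gastric fluid, shaken 24 h at room temperature; HPLC-photodiode array detection at 230 nm; duplicate means.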

A short description of data set [9]: Aqueous solubility in PBS buffer at pH 7.4 by HPLC method. It is filed as physicochemical. As to conditions: PBS buffer, read-out: solubility. The essentials: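 Compound at 200 μM final in 2% DMSO in PBS pH 7.4, shaken 24 h at room temperature; quantified by HPLC with photodiode array detection at 230 nm; duplicate, mean reported.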
Data set [10] in a line: Metabolic stability in human liver microsomes assessed as parent compound remaining at 1 uM incubated for 1 hr by HPLC-MS/MS method. It is filed as ADME, Microsome. As to conditions: read-out: Stability. The essentials:
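Pooled mixed-gender human liver microsomes (0.3 mg/mL protein), 1 μM compound with NADP-regenerating system in phosphate buffer pH 7.4, 1 h at 37 °C; parent measured at start and end by HPLC-MS/MS; duplicate means.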

Data set [11] can be described thus: Permeability across basolateral to apical side in human Caco2 cells incubated for 1 hr at 37 degC by HPLC-MS/MS method. It is filed as ADME, cell-based. Particulars: Caco-2.
The mark [12] stands for this setting: Chlorocebus sabaeus, Vero, read-out: IC50.

Values after ≈ are worked out from the molar mass of the structure shown.

Broadly, the MIC is the lowest concentration that inhibits growth of the organism. Broadly, the IC50 is the concentration that inhibits the measured activity by half. For orientation: MIC90 means the lowest concentration that inhibits either 90% of growth or 90% of the strains tested, depending on the study. As usually defined, the Papp A→B is how fast a substance crosses the layer from the apical side. The solubility is the dissolved amount per volume that the medium holds. A word on the efflux ratio: it is a quotient of directional permeabilities that is used to spot active efflux. One may read the Papp B→A as the apparent permeability from the basolateral to the apical side of a cell layer.

As to `O=C1c2ccc(N3CCCCC3)cc2-n2c1nc1ccncc1c2=O`, the MIC in [1] is 16 µg/mL (≈ 48.1 µM); in data set [2], > 32 µg/mL. For the same compound, in [3] (setting [12]), the IC50 is 20 µg/mL (≈ 60.2 µM).
For the compound `O=C1c2cc(OC(F)(F)F)ccc2-n2c1nc1ncccc1c2=O`, the MIC in data set [1] amounted to 0.25 µg/mL (≈ 0.75 µM); in data set [2], 0.5 µg/mL. For the same compound, the IC50 in data set [3] (setting [12]) stood at 7.6 µg/mL (≈ 22.8 µM). For the same compound, in data set [4], the MIC90 is 2.5 µg/mL (≈ 7.5 µM).
The like results for `O=C1C2=Nc3ccccc3CN2c2ccccc21` were, in that order, 1 µg/mL (≈ 4.27 µM), 2 µg/mL, 42 µg/mL (≈ 179 µM) and 20 µg/mL (≈ 85.4 µM).
On to `O=C1c2cc(F)ccc2-n2c1nc1ccccc1c2=O`, for which the MIC was found to be 0.125 µg/mL (≈ 0.47 µM) in data set [1] and 0.5 µg/mL in data set [2]. Also, the Papp A→B at 1 h in data set [5] was 66.6 ×10⁻⁶ cm/s. The values for the solubility in data set [6], in data set [8] and in data set [9] were 18.8 µM (≈ 5.01 µg/mL), 8.5 µM (≈ 2.26 µg/mL) and 4.9 µM (≈ 1.3 µg/mL), respectively. Besides, the efflux ratio at 1 h in [7] was > 1. The IC50 in [3] (setting [12]) was > 50 µg/mL. Further, the remaining at 1 h, 1 µM in data set [10] was found to be 46%. For the same compound, the MIC90 in data set [4] is > 50 µg/mL. This compound also showed a Papp B→A at 1 h in data set [11] of 29.9 ×10⁻⁶ cm/s.
With `O=C1c2ccc(N3CCCC3)cc2-n2c1nc1ccccc1c2=O`, in data set [3] (vero), the IC50 entry was “ND(Insoluble)”.
In data set [1], `O=C1c2cc(OC(F)(F)F)ccc2-n2c1nc1ccncc1c2=O` showed an MBC90 of 0.125 µg/mL (≈ 0.375 µM) and an MIC of 0.063 µg/mL (≈ 0.189 µM). In data set [2], the MIC worked out at 0.5 µg/mL. For the same compound, the IC50 in [3] (setting [12]) amounted to 5.7 µg/mL (≈ 17.1 µM). Besides, in data set [4], the MIC90 stood at 0.64 µg/mL (≈ 1.92 µM).
On to `Nc1ccc2c(c1)C(=O)c1nc3ccccc3c(=O)n1-2`, for which the minimum inhibitory concentration (MIC) in [1] worked out at 8 µg/mL (≈ 30.4 µM); in data set [2], 16 µg/mL.
`O=C1c2ccccc2-n2c1nc1ccc([N+](=O)[O-])cc1c2=O` had an MBC90 in data set [1] of 32 µg/mL (≈ 109 µM). For the same compound, the MIC came out at 16 µg/mL (≈ 54.6 µM) in data set [1] and 32 µg/mL in [2]. In data set [3] (setting [12]), the IC50 turned out to be 64 µg/mL (≈ 218 µM).
Turning to `O=C1C2=Nc3ccccc3CN2c2ccc(OC(F)(F)F)cc21`, the MIC in data set [1] stood at 0.125 µg/mL (≈ 0.393 µM); in data set [2], 0.5 µg/mL. Besides, in data set [3] (setting [12]), the IC50 was 1.3 µg/mL (≈ 4.08 µM).
The like results for `CC(C)(C)OC(=O)N1CCN(c2ccc3c(c2)-n2c(nc4ccncc4c2=O)C3=O)CC1` were, in that order, 16 µg/mL (≈ 36.9 µM), > 32 µg/mL and 24 µg/mL (≈ 55.4 µM).
The corresponding values for `O=C1c2ccc(N3CCNCC3)cc2-n2c1nc1ccncc1c2=O` are > 4 µg/mL, > 4 µg/mL and 11 µg/mL (≈ 33 µM).
On to `O=C1c2cc(Cl)ccc2-n2c1nc1ccncc1c2=O`, for which the figures for the MIC in [1] and in [2] were 0.25 µg/mL (≈ 0.881 µM) and 0.25 µg/mL, respectively. In addition, the IC50 in [3] (setting [12]) worked out at 8.5 µg/mL (≈ 30 µM). In data set [4], this compound gave an MIC90 of 0.68 µg/mL (≈ 2.4 µM).
In the case of `O=C1c2cc([N+](=O)[O-])ccc2-n2c1nc1ncccc1c2=O`, the MBC90 in data set [1] was 4 µg/mL (≈ 13.6 µM). The MIC in [1] was 0.5 µg/mL (≈ 1.7 µM); in data set [2] it was 4 µg/mL. Further, the IC50 in data set [3] (setting [12]) was < 0.2 µg/mL.
For the compound `O=C1c2ccccc2-n2c1nc1ccncc1c2=O`, the figures for the minimum inhibitory concentration (MIC) in [1] and in data set [2] were 0.5 µg/mL (≈ 2.01 µM) and 0.25 µg/mL, respectively. Besides, the IC50 in data set [3] (setting [12]) was found to be 5.3 µg/mL (≈ 21.3 µM). The compound further returned an MIC90 in [4] of 1.6 µg/mL (≈ 6.42 µM).
For `O=C1c2ccc(N3CCOCC3)cc2-n2c1nc1ccncc1c2=O`, the MIC is 32 µg/mL (≈ 95.7 µM) in data set [1] and > 32 µg/mL in data set [2]. Besides, the IC50 in data set [3] (setting [12]) is > 20 µg/mL.
The corresponding values for `O=C1c2ccc(Cl)cc2-n2c1nc1ccncc1c2=O` are 0.125 µg/mL (≈ 0.441 µM), 1 µg/mL and 9 µg/mL (≈ 31.7 µM).
In the case of `CC(C)(C)OC(=O)N1CCN(c2ccc3c(c2)-n2c(nc4ncccc4c2=O)C3=O)CC1`, in [3] (vero), the IC50 entry is given as “ND(Insoluble)”.
In [1], `COc1ccc2c(c1)C(=O)c1nc3ccccc3c(=O)n1-2` gave an MBC90 of 0.5 µg/mL (≈ 1.8 µM) and an MIC of 1 µg/mL (≈ 3.59 µM). Moreover, in data set [2], the MIC is 2 µg/mL. Moreover, the IC50 in data set [3] (setting [12]) was 5.5 µg/mL (≈ 19.8 µM).
The corresponding values for `CCOC(=O)c1ccc2c(c1)C(=O)c1nc3c(OC)cccc3c(=O)n1-2` are 1 µg/mL (≈ 2.85 µM), 0.125 µg/mL (≈ 0.357 µM), 4 µg/mL and 16 µg/mL (≈ 45.7 µM).
For `O=C1c2ccc(N3CCC(O)C3)cc2-n2c1nc1ccccc1c2=O` (stereo not drawn), the MIC in data set [1] came out at 8 µg/mL (≈ 24 µM); in data set [2], 8 µg/mL. The IC50 in data set [3] (setting [12]) was 27 µg/mL (≈ 81 µM).

(Values after ChEMBL document CHEMBL2346548, “Design, synthesis, and structure-activity relationship studies of tryptanthrins as antitubercular agents” (J Nat Prod, 2013).)
